Assay results from different studies.
Target: Amine oxidase [flavin-containing] B (MAOB, Homo sapiens, UniProt P27338)
Effect on: enzyme activity
Mode: inhibitor
One construct used (P27338 1-520): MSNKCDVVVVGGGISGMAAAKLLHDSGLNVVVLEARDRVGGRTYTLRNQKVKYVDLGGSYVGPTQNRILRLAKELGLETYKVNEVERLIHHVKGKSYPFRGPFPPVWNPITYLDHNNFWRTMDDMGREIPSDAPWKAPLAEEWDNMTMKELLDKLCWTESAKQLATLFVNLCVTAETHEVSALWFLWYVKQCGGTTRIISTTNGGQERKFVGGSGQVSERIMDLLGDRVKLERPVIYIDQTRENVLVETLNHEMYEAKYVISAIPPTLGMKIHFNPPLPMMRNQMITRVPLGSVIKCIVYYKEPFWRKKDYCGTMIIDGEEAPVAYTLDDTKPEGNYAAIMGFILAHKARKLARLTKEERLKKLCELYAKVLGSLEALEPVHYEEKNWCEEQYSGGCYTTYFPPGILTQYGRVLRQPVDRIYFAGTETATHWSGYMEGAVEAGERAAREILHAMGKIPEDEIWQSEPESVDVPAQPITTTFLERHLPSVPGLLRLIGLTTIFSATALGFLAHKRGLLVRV

SMILES | technique | IC50 [nM]
O=C1c2c(O)cc(O)cc2O[C@H](c2ccc(O)cc2)[C@H]1O | – | 68100
CSc1ccc(CNc2nc3ccccc3n3cnnc23)cc1 | fluorescence | 250
O=c1cc(-c2ccc(O)cc2)oc2c([C@@H]3O[C@H](CO)[C@@H](O)[C@H](O)[C@H]3O)c(O)cc(O)c12 | – | 34100
O=C(Nc1ccc(Br)cc1)c1cc(Cl)ccc1O | – | 139
COc1cc(/C=C/C(=O)N2CCC(Cc3ccccc3)CC2)ccc1OCc1ccccc1 | fluorescence | 3800
c1ccc(Nc2nccc(-c3ccco3)n2)cc1 | fluorescence | 510
O=c1c(O)c(-c2ccc(O)c(O)c2)oc2cc(O)ccc12 | – | > 100000
C#CCOc1ccc(/C=C/C(=O)N2CCC(Cc3ccccc3)CC2)cc1OC | fluorescence | 320
O=C(/C=C/c1ccc(O)cc1)c1ccc(O)cc1O | – | 510
COc1cc(/C=C/C(=O)N2CCc3ccccc3C2)ccc1OCc1ccccc1 | fluorescence | 3100
CCn1c(-c2nc3ccc(C(=O)N4CCCC(N)C4)cc3n2C)cc2ccccc21 (stereo not shown) | – | 20000
O=c1cc(-c2ccc(O)cc2)oc2c([C@@H]3O[C@H](CO)[C@@H](O)[C@H](O)[C@H]3O)c(O)c([C@@H]3O[C@H](CO)[C@@H](O)[C@H](O)[C@H]3O)c(O)c12 | – | 43300
c1ccc(Nc2nccc(-c3cccnc3)n2)cc1 | fluorescence | 400
O=C(Nc1ccc([N+](=O)[O-])cc1Cl)c1cc2ccccc2o1 | – | 123
COc1ccc(/C=C/C(=O)N2CCC(Cc3ccccc3)CC2)cc1OC | fluorescence | 1100
Nc1nn(-c2ccccc2)nc1C(=O)O | fluorescence | > 10000
